Measurements reported in ChEMBL document CHEMBL3046428, “Isolation, characterization and antifungal activity of major constituents of the Himalayan lichen Parmelia reticulata Tayl” (2011).
Converted amounts (≈) assume the structure as drawn.

Key:
Type in all cases: functional
[1] = system: Globisporangium debaryanum; test: Antifungal activity against Pythium debaryanum assessed as growth inhibition by poisoned food technique; details: read-out: ED50 (the source's name)
Method in brief: (§1)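 ED50 from poisoned-food growth inhibition on PDA at 250, 125 and 62.5 μg/mL in medium, with an acetone control. Plates were inoculated with a 5 mm mycelial disc, incubated at 28 °C, and colony diameter was measured in quadruplicate. Percent inhibition was corrected by Abbott's formula, using a correction factor from the 9 cm dish diameter, and ED50 (μg/mL) was derived by probit analysis.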

[2] = system: Globisporangium debaryanum; test: Antifungal activity against Pythium debaryanum assessed as growth inhibition at 62.5 ug/ml by poisoned food technique
Method in brief: (§2)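 Poisoned-food assay on PDA. Test material was diluted in acetone and mixed into molten medium at final 250, 125 or 62.5 μg/mL, with 1 mL acetone as control. Plates received a 5 mm mycelial disc from the front of a 2-week-old colony and were incubated at 28 °C until control growth was nearly complete. Colony diameter was measured, giving %I = (C−T)/C×100. Mean ± SD of four replicates.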

[3] = system: Globisporangium debaryanum; test: Antifungal activity against Pythium debaryanum assessed as growth inhibition at 125 ug/ml by poisoned food technique; method in brief: as §2
[4] = system: Globisporangium debaryanum; test: Antifungal activity against Pythium debaryanum assessed as growth inhibition at 250 ug/ml by poisoned food technique; method in brief: as §2
[5] = system: Pythium aphanidermatum; test: Antifungal activity against Pythium aphanidermatum assessed as growth inhibition by poisoned food technique; details: read-out: ED50 (the source's name); method in brief: as §1
[6] = system: Pythium aphanidermatum; test: Antifungal activity against Pythium aphanidermatum assessed as growth inhibition at 62.5 ug/ml by poisoned food technique; method in brief: as §2
[7] = system: Pythium aphanidermatum; test: Antifungal activity against Pythium aphanidermatum assessed as growth inhibition at 125 ug/ml by poisoned food technique; method in brief: as §2
[8] = system: Pythium aphanidermatum; test: Antifungal activity against Pythium aphanidermatum assessed as growth inhibition at 250 ug/ml by poisoned food technique; method in brief: as §2
[9] = system: Fusarium udum; test: Antifungal activity against Fusarium udum assessed as growth inhibition by poisoned food technique; details: read-out: ED50 (the source's name); method in brief: as §1
[10] = system: Fusarium udum; test: Antifungal activity against Fusarium udum assessed as growth inhibition at 62.5 ug/ml by poisoned food technique; method in brief: as §2
[11] = system: Fusarium udum; test: Antifungal activity against Fusarium udum assessed as growth inhibition at 125 ug/ml by poisoned food technique; method in brief: as §2
[12] = system: Fusarium udum; test: Antifungal activity against Fusarium udum assessed as growth inhibition at 250 ug/ml by poisoned food technique; method in brief: as §2
[13] = system: Macrophomina phaseolina; test: Antifungal activity against Rhizoctonia bataticola assessed as growth inhibition by poisoned food technique; details: read-out: ED50 (the source's name); method in brief: as §1
[14] = system: Macrophomina phaseolina; test: Antifungal activity against Rhizoctonia bataticola assessed as growth inhibition at 62.5 ug/ml by poisoned food technique; method in brief: as §2
[15] = system: Macrophomina phaseolina; test: Antifungal activity against Rhizoctonia bataticola assessed as growth inhibition at 125 ug/ml by poisoned food technique; method in brief: as §2
[16] = system: Macrophomina phaseolina; test: Antifungal activity against Rhizoctonia bataticola assessed as growth inhibition at 250 ug/ml by poisoned food technique; method in brief: as §2
[17] = system: Rhizoctonia solani; test: Antifungal activity against Rhizoctonia solani assessed as growth inhibition by poisoned food technique; details: read-out: ED50 (the source's name); method in brief: as §1
[18] = system: Rhizoctonia solani; test: Antifungal activity against Rhizoctonia solani assessed as growth inhibition at 62.5 ug/ml by poisoned food technique; method in brief: as §2
[19] = system: Rhizoctonia solani; test: Antifungal activity against Rhizoctonia solani assessed as growth inhibition at 125 ug/ml by poisoned food technique; method in brief: as §2
[20] = system: Rhizoctonia solani; test: Antifungal activity against Rhizoctonia solani assessed as growth inhibition at 250 ug/ml by poisoned food technique; method in brief: as §2
[21] = system: Athelia rolfsii; test: Antifungal activity against Athelia rolfsii assessed as growth inhibition by poisoned food technique; details: Agroathelia rolfsii; read-out: ED50 (the source's name); method in brief: as §1
[22] = system: Athelia rolfsii; test: Antifungal activity against Athelia rolfsii assessed as growth inhibition at 62.5 ug/ml by poisoned food technique; details: Agroathelia rolfsii; method in brief: as §2
[23] = system: Athelia rolfsii; test: Antifungal activity against Athelia rolfsii assessed as growth inhibition at 125 ug/ml by poisoned food technique; details: Agroathelia rolfsii; method in brief: as §2
[24] = system: Athelia rolfsii; test: Antifungal activity against Athelia rolfsii assessed as growth inhibition at 250 ug/ml by poisoned food technique; details: Agroathelia rolfsii; method in brief: as §2

| SMILES | EC50 [1] [µg/mL] | inhibition at 62.5 µg/mL [2] [%] | inhibition at 125 µg/mL [3] [%] | inhibition at 250 µg/mL [4] [%] | EC50 [5] [µg/mL] | inhibition at 62.5 µg/mL [6] [%] | inhibition at 125 µg/mL [7] [%] | inhibition at 250 µg/mL [8] [%] | EC50 [9] [µg/mL] | inhibition at 62.5 µg/mL [10] [%] | inhibition at 125 µg/mL [11] [%] | inhibition at 250 µg/mL [12] [%] | EC50 [13] [µg/mL] | inhibition at 62.5 µg/mL [14] [%] | inhibition at 125 µg/mL [15] [%] | inhibition at 250 µg/mL [16] [%] | EC50 [17] [µg/mL] | inhibition at 62.5 µg/mL [18] [%] | inhibition at 125 µg/mL [19] [%] | inhibition at 250 µg/mL [20] [%] | further results |
| --- | --- | --- | --- | --- | --- | --- | --- | --- | --- | --- | --- | --- | --- | --- | --- | --- | --- | --- | --- | --- | --- |
| COc1cc(C)c(C(=O)O)c(O)c1C | 73.8 (≈ 376 µM) | 33 | 61.4 | 83.8 | 71.1 (≈ 362 µM) | 28.4 | 67.7 | 79.3 | 106 (≈ 541 µM) | 23.7 | 46.5 | 58 | 74.5 (≈ 380 µM) | 39.4 | 56.4 | 68 | 50.6 (≈ 258 µM) | 50 | 70.6 | 82 | EC50 [21]: 116 µg/mL (≈ 589 µM); inhibition at 62.5 µg/mL [22]: 28.4%; inhibition at 125 µg/mL [23]: 44.3%; inhibition at 250 µg/mL [24]: 53% |
| CC(=O)C1=C(O)C=C2Oc3c(C)c(O)c(C(C)=O)c(O)c3C2(C)C1=O (racemic) [(+/-)-ISOUSNIC ACID] | 71 (≈ 206 µM) | 35.1 | 66.2 | 72.1 | 62.3 (≈ 181 µM) | 46.1 | 53.2 | 75.4 | 70.9 (≈ 206 µM) | 33.4 | 63.3 | 81 | 70.4 (≈ 204 µM) | 29.3 | 69.1 | 87.2 | 64.6 (≈ 188 µM) | 35.2 | 73.1 | 86.4 | EC50 [21]: 69.6 µg/mL (≈ 202 µM); inhibition at 62.5 µg/mL [22]: 32.8%; inhibition at 125 µg/mL [23]: 66.1%; inhibition at 250 µg/mL [24]: 84% |
| C=C1C(=O)OC(CCCCCCCCCCCCC)C1C(=O)O (racemic) [(+/-)-Protolichesterinic acid] | 16.1 (≈ 49.5 µM) | 78.3 | 90 | 100 | 57.1 (≈ 176 µM) | 44.3 | 72.3 | 80.3 | 55.7 (≈ 172 µM) | 44.3 | 78 | 90.3 | 77.6 (≈ 239 µM) | 28.3 | 50 | 89.3 | 23.1 (≈ 71.2 µM) | 67 | 77 | 83.3 | EC50 [21]: 61.4 µg/mL (≈ 189 µM); inhibition at 62.5 µg/mL [22]: 39.3%; inhibition at 125 µg/mL [23]: 72.2%; inhibition at 250 µg/mL [24]: 90% |
| COC(=O)c1c(C)cc(OC(=O)c2c(C)cc(O)c(C=O)c2O)c(C)c1O [ATRANORIN] | 44.8 (≈ 120 µM) | 56.3 | 78 | 89.7 | 105 (≈ 280 µM) | 22 | 43 | 60.3 | 50.3 (≈ 134 µM) | 50 | 81.3 | 90 | 58.8 (≈ 157 µM) | 44.3 | 67.7 | 80 | 64.6 (≈ 173 µM) | 40 | 62 | 81.3 | EC50 [21]: 39.7 µg/mL (≈ 106 µM); inhibition at 62.5 µg/mL [22]: 67.3%; inhibition at 125 µg/mL [23]: 89.7%; inhibition at 250 µg/mL [24]: 100% |
| COC(=O)c1c(C)cc(O)c(C)c1O [ATRARIC ACID] | 57 (≈ 290 µM) | 44 | 72.3 | 89.3 | 81.5 (≈ 415 µM) | 22.3 | 50 | 88.3 | 82.3 (≈ 420 µM) | 26.7 | 50 | 80.5 | 77.2 (≈ 394 µM) | 28.3 | 50.3 | 90.3 | 57.5 (≈ 293 µM) | 46 | 67 | 80.3 | EC50 [21]: 80.2 µg/mL (≈ 409 µM); inhibition at 62.5 µg/mL [22]: 33%; inhibition at 125 µg/mL [23]: 50%; inhibition at 250 µg/mL [24]: 74.3% |
| COc1cc(C)c(C(=O)Oc2cc(C)c(C(=O)O)c(O)c2C)c(O)c1C=O [BAEOMYCESIC ACID] | 144 (≈ 383 µM) | 18.3 | 38.2 | 77.1 | 149 (≈ 398 µM) | 11.4 | 29.3 | 44.4 | 110 (≈ 293 µM) | 33.5 | 47.1 | 57.9 | 150 (≈ 400 µM) | 17.1 | 28.4 | 49.1 | 71.3 (≈ 190 µM) | 33.4 | 61.4 | 81.6 | EC50 [21]: 86.7 µg/mL (≈ 231 µM); inhibition at 62.5 µg/mL [22]: 32.2%; inhibition at 125 µg/mL [23]: 44.4%; inhibition at 250 µg/mL [24]: 72.4% |
| CCOC(=O)c1c(C)cc(O)c(C=O)c1O [ETHYL HEMATOMMATE] | 128 (≈ 573 µM) | 15.1 | 26.3 | 56.5 | 133 (≈ 592 µM) | 13.1 | 32.6 | 50.4 | 250 (≈ 1120 µM) | 6.4 | 13.5 | 27.4 | 117 (≈ 523 µM) | 27.4 | 42.8 | 53.4 | 125 (≈ 557 µM) | 15.3 | 33.5 | 55.5 | EC50 [21]: 99 µg/mL (≈ 441 µM); inhibition at 62.5 µg/mL [22]: 28.4%; inhibition at 125 µg/mL [23]: 47.5%; inhibition at 250 µg/mL [24]: 61% |
